Source: ChEMBL document CHEMBL4396949, “Anti-cancer potential of novel glycosylated 1,4-substituted triazolylchalcone derivatives” (Bioorg Med Chem Lett, 2019)
The source made the active and inactive calls. The calls are words filed in the database; no cut-off is given here.

How the values were obtained:
[1] = system: MDA-MB-468; assay: Antiproliferative activity against human MDA-MB-468 cells incubated for 24 hrs by MTT assay; format: functional; settings: MDA-MB-468, 24 h, read-out: LD50 (the source's name)
Outline: (§1)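 Cells exposed to compounds at […]; viability read by MTT assay. LD50 derived from concentration-response. MDA-MB-468: triple-negative (ER-, PR-, HER2-) breast cancer. MCF-7: ER+, PR+, HER2- breast cancer. WI-38: non-cancerous lung fibroblasts. Selectivity index taken as WI-38 LD50 divided by cancer-cell LD50.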

[2] = system: MCF7; assay: Antiproliferative activity against human MCF7 cells incubated for 24 hrs by MTT assay; format: functional; settings: MCF7, 24 h, read-out: LD50 (the source's name); outline: as §1
[3] = Antiproliferative activity against human WI38 cells incubated for 24 hrs by MTT assay; format: cell-based, WI-38; settings: read-out: LD50; outline: as §1
[4] = Selectivity index, ratio of LD50 for human WI38 cells to LD50 for human MDA-MB-468 cells; format: toxicity; settings: WI38 cells and MDA-MB-468 cells, read-out: Selectivity Index
Outline: (§2)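 MTT cytotoxicity after exposure to […] in MDA-MB-468, MCF-7 and WI-38 fibroblasts; LD50 determined per line; selectivity index calculated as WI-38 LD50 divided by cancer-cell LD50.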

[5] = Selectivity index, ratio of LD50 for human WI38 cells to LD50 for human MCF7 cells; format: toxicity; settings: WI38 cells and MCF7 cells, read-out: Selectivity Index; outline: as §2
[6] = system: MDA-MB-468; assay: Induction of apoptosis in human MDA-MB-468 cells assessed as increase in apoptotic cells incubated for 24 hrs by annexin V-FITC and PI staining based flow cytometric analysis; format: functional, cell-based
Outline: (§3)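 Cells treated at 0, 20, 40 and 60 µM for 24 h, stained with Annexin V-FITC/PI and analysed by flow cytometry; apoptotic cell percentage quantified from dot plots.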

[7] = system: MCF7; assay: Induction of apoptosis in human MCF7 cells assessed as increase in apoptotic cells incubated for 24 hrs by annexin V-FITC and PI staining based flow cytometric analysis; format: functional, cell-based; outline: as §3
[8] = system: MDA-MB-468; assay: Induction of apoptosis in human MDA-MB-468 cells assessed as increase in apoptotic cells at 60 uM incubated for 24 hrs by annexin V-FITC and PI staining based flow cytometric analysis relative to control; format: functional; outline: as §3
[9] = system: MCF7; assay: Induction of apoptosis in human MCF7 cells assessed as increase in apoptotic cells at 60 uM incubated for 24 hrs by annexin V-FITC and PI staining based flow cytometric analysis relative to control; format: functional; outline: as §3
[10] = system: WI-38; assay: Induction of apoptosis in human WI38 cells at 20 to 60 uM incubated for 24 hrs by annexin V-FITC and PI staining based flow cytometric analysis; format: cell-based; settings: wi-38, 24 h; outline: as §3
[11] = system: MDA-MB-468; assay: Induction of ROS production in human MDA-MB-468 cells assessed as increase in green intensity incubated for 12 hrs by DCFDA staining based microscopic analysis; format: functional, cell-based
Outline: (§4)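 Cells exposed to 0, 20, 40 and 60 µM for 12 h, then loaded with DCFDA (100 µM) for 30 min; green fluorescence assessed by microscopy with image quantitation, plus spectrophotometric fluorescence intensity; H2O2 positive control.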

[12] = system: MCF7; assay: Induction of ROS production in human MCF7 cells assessed as increase in green intensity incubated for 12 hrs by DCFDA staining based microscopic analysis; format: functional, cell-based; outline: as §4
[13] = system: MDA-MB-468; assay: Disruption of mitochondrial membrane potential in human MDA-MB-468 cells assessed as shift of fluorescence from red to green by JC1 staining based fluorescent microscopic method; format: functional, cell-based
Outline: (§5)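 JC-1 staining with fluorescence imaging; mitochondrial permeability transition read as a red-to-green shift (fall in red/green ratio), quantified from images; H2O2 as positive control.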

[14] = system: MCF7; assay: Disruption of mitochondrial membrane potential in human MCF7 cells assessed as shift of fluorescence from red to green by JC1 staining based fluorescent microscopic method; format: functional, cell-based; outline: as §5
[15] = system: MDA-MB-468; assay: Induction of mitochondrial ROS production in human MDA-MB-468 cells at 40 to 60 uM incubated for 24 hrs by MitoSox red dye based fluorescence microscopic method; format: functional, cell-based
Outline: (§6)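 MitoSOX Red, a live-cell mitochondria-targeted superoxide probe, after exposure to 40 and 60 µM; read by fluorescence microscopy and spectrophotometric fluorescence intensity; H2O2 positive control.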

[16] = system: MCF7; assay: Induction of mitochondrial ROS production in human MCF7 cells at 40 to 60 uM incubated for 24 hrs by MitoSox red dye based fluorescence microscopic method; format: functional, cell-based; outline: as §6
[17] = system: MDA-MB-468; assay: Induction of cell cycle arrest in human MDA-MB-468 cells assessed as increase in accumulation at sub G1 phase at 60 uM by PI staining based FACS analysis relative to control; format: functional
Outline: (§7)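 Cells exposed to 20, 40 and 60 µM; cell cycle distribution by FACS, with sub-G1 population quantified as a measure of apoptosis.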

[18] = system: MCF7; assay: Induction of cell cycle arrest in human MCF7 cells assessed as increase in accumulation at sub G1 phase at 60 uM by PI staining based FACS analysis relative to control; format: functional; outline: as §7
[19] = system: MDA-MB-468; assay: Induction of DNA fragmentation in human MDA-MB-468 cells assessed as formation of polynuclear fragmentation at 40 to 60 uM incubated for 12 hrs by DAPI staining based fluorescence microscopic method; format: functional, cell-based
Outline: (§8)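 Nuclear morphology by DAPI staining and fluorescence microscopy; apoptotic (fragmented, polynuclear) nuclei counted and expressed as percent apoptotic cells versus untreated control; H2O2 positive control.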

[20] = system: MCF7; assay: Induction of DNA fragmentation in human MCF7 cells assessed as formation of polynuclear fragmentation at 40 to 60 uM incubated for 12 hrs by DAPI staining based fluorescence microscopic method; format: functional, cell-based; outline: as §8
[21] = system: MDA-MB-468; assay: Induction of DNA fragmentation in human MDA-MB-468 cells assessed as apoptotic cells at 40 to 60 uM incubated for 12 hrs by DAPI staining based fluorescence microscopic method; format: functional, cell-based; outline: as §8
[22] = system: MCF7; assay: Induction of DNA fragmentation in human MCF7 cells assessed as apoptotic cells at 40 to 60 uM incubated for 12 hrs by DAPI staining based fluorescence microscopic method; format: functional, cell-based; outline: as §8
[23] = system: MDA-MB-468; assay: Induction of DNA fragmentation in human MDA-MB-468 cells assessed as apoptotic cells at 60 uM incubated for 12 hrs by DAPI staining based fluorescence microscopic method relative to control; format: functional; outline: as §8
[24] = system: MCF7; assay: Induction of DNA fragmentation in human MCF7 cells assessed as apoptotic cells at 60 uM incubated for 12 hrs by DAPI staining based fluorescence microscopic method relative to control; format: functional; outline: as §8
[25] = system: MDA-MB-468; assay: Induction of apoptosis in human MDA-MB-468 cells assessed as increase in bax protein expression at 40 to 60 uM by Western blot analysis; format: functional, cell-based
[26] = system: MDA-MB-468; assay: Induction of apoptosis in human MDA-MB-468 cells assessed as decrease in bcl2 protein expression at 40 to 60 uM by Western blot analysis; format: functional, cell-based
[27] = system: MDA-MB-468; assay: Induction of apoptosis in human MDA-MB-468 cells assessed as increase in cleaved caspase-3 protein expression at 40 to 60 uM by Western blot analysis; format: functional, cell-based

SMILES: CN(C)c1ccc(/C=C/C(=O)c2ccc(OCc3cn([C@@H]4O[C@H](CO)[C@@H](O)[C@H](O)[C@H]4O)nn3)cc2)cc1
- CC50 [1]: 28 µM
- CC50 [2]: 31 µM
- CC50 at 24 h [3]: 59 µM
- selectivity ratio [4]: 2.11
- selectivity ratio [5]: 1.9
- Activity [6]: Dose-dependent effect
- Activity [7]: Dose-dependent effect
- Activity [8]: 60%
- Activity [9]: 63%
- Activity [10]: Non-Toxic
- Activity [11]: Dose-dependent effect
- Activity [12]: Dose-dependent effect
- Activity [13]: Dose-dependent effect
- Activity [14]: Dose-dependent effect
- Activity [15]: Active
- Activity [16]: Active
- Activity [17]: 62%
- Activity [18]: 67%
- Activity [19]: Active
- Activity [20]: Active
- Activity [21]: Active
- Activity [22]: Active
- Activity [23]: 72%
- Activity [24]: 78%
- Activity [25]: Active
- Activity [26]: Active
- Activity [27]: Active
